From PubChem
An excerpt weighted towards active compounds, which were near 1.6% of everything screened.
CSN inh: CSN deneddylation inhibition | Purified CSN, SCF-Nedd8-OG deneddylation, fluorescence polarization | inhibition, % at 12.5 µM | 0.38% of 360,000 active | AID 651999;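 active = pattern-corrected inhibition above about 35%, with an unprinted fluorescence ratio check between 0.5 and 1.5, limit read from the data, passing the limit was not always enough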;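 also: 0% = enzyme with substrate and 100% = substrate without enzyme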
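Test system: purified human Csn5 enzyme expressed in HEK293T cells. Amount: 0.24 nM enzyme. Reagent: SCFSkp2-Nedd8OG substrate at 10 nM final. Schedule: 90 min incubation of compound, enzyme and substrate at room temperature. Detection: fluorescence polarization. Read-out: % inhibition of substrate cleavage by Csn5.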
HNF4A DNA FP: change in binding of human HNF4 alpha to DNA; P41235; HNF4a-FITC DNA binding, fluorescence polarization, 1 h; activity change, % at 10 µM; 0.3% of 360,000 active; AID 1224865; in the data active = activity change above about 30%, passing the limit was not always enough
TPT1 inhibitor: inhibitors of Candida albicans tRNA 2'-phosphotransferase TPT1; recombinant caTPT1, FP RNA substrate dephosphorylation; inhibition, % at 5 µM; 0.81% of 300,000 active; AID 1962;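 active = inhibition above the mean of all tested compounds plus 3 SD, set per screening campaign, cut at about 24% in these data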;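 also: plate controls were DMSO alone for no effect and ferristatin control at 100 nM for full effect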
Rpn11 inh: blocks the human proteasome subunit Rpn11; calls only at 20 µM; human 26S proteasome, Ub4-pepOG fluorescence polarization; 20S core pre-blocked with epoxomicin; O00487; 0.59% of 360,000 active;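 active = inhibition at 20 µM, scaled to each plate's controls, above about 33%, limit read from the data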
PKA-R2B activ: activates the human PKA-R2B holoenzyme complex | P22694+P31323 | PKA-R2B holoenzyme dissociation, Cy5-IP20 fluorescence polarization; R2B truncated from residue 108, S112A mutant; 0% DMSO only, 100% 113 µM cGMP | activation, % at 11.4 µM | 0.079% of 340,000 active;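 active = activation above a cutoff set at the mean over all compounds plus 3 SD, cut at about 18% in these data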;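 also: higher means more holoenzyme dissociation and a rise in polarization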
PKA-R1A activ: activates the PKA-R1A holoenzyme complex; AID 504707; activation, % at 11.4 µM; 0.083% of 340,000 active; PKA-R1A dissociation, Cy5-IP20 fluorescence polarization; scaled: DMSO 0%, 113 µM cGMP 100%;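 active = percent activation above the mean of all tested compounds plus 3 SD, cut at about 19% in these data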;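 also: higher means more PKAc released from R1A so a rise in polarization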
caTPT1 confirm: confirmation of Candida albicans TPT1 inhibitors. shares compounds with TPT1 inhibitor. recombinant caTPT1, fluorescence polarization, RNase T1 coupled. inhibition, % at 5 µM. 74% of 2,400 active. AID 2149;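 active = inhibition above the primary screen limit, the mean inhibition of all tested compounds plus 3 SD, cut at about 25% in these data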
RNase T1 counter: blocks Aspergillus oryzae RNase T1, a TPT1 counter-screen. AID 2153. shares compounds with TPT1 inhibitor. inhibition, % at 5 µM. RNase T1 cleavage, fluorescence polarization, 1536-well. 83% of 2,400 active;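 active = inhibition above the solvent-only control well mean plus 3 SD, limit set per screening run, cut at about 23% in these data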;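 also: plate controls were DMSO wells with enzyme for no effect and wells without RNase T1 for full effect; inhibitors block cleavage so intact labeled substrate keeps polarization high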
Rpn11 confirm: Rpn11 inhibition confirmation, single concentration. shares compounds with Rpn11 inh. purified human 26S proteasome, Ub4-pepOG fluorescence polarization; proteasome pretreated with epoxomicin. inhibition, % at 20 µM. 29% of 1,900 active. AID 602318
MMP-2 counter: blocks human MMP-2, flagging nonselective RPN11 hits. inhibition, % at 20 µM. shares compounds with Rpn11 inh. recombinant MMP-2, FRET peptide cleavage fluorescence. 4% of 1,900 active;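 also: human MMP-2 activated beforehand with APMA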
Thrombin FP: blocks bovine thrombin, flagging nonselective RPN11 hits. shares compounds with Rpn11 inh. bovine thrombin cleavage of Ub4-pepOG, fluorescence polarization. inhibition, % at 20 µM. 13% of 1,900 active;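 active = mean inhibition at least 40% at 20 µM, or signal 3 deviations below plate average, so some actives read negative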;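 also: plate controls were thrombin with DMSO for no effect and buffer wells lacking thrombin for full effect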
Target sequence (P00735 whole entry, looked up): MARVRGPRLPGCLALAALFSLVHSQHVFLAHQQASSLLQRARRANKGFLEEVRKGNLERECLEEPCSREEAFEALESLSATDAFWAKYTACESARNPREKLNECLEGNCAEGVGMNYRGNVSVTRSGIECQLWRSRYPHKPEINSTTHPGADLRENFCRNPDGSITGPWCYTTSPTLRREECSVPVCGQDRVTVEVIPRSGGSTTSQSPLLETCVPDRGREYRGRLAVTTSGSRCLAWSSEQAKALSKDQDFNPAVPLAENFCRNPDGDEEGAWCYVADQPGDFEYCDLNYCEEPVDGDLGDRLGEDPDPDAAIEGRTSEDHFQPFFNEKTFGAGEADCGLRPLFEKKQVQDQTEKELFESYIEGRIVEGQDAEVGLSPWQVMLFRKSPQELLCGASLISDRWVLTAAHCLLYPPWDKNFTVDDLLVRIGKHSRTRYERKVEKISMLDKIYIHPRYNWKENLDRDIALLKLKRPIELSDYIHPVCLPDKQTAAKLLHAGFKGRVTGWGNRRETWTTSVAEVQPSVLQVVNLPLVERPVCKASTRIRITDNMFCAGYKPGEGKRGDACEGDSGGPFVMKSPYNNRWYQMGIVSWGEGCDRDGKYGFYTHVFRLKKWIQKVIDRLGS
An asterisk follows results filed as active; i = inactive; · = no result shown; + = active, no number. Rule as the data show it, unless noted: active = inhibition above about 40%; inactive = the rest.

SMILES	CSN inh	HNF4A DNA FP	TPT1 inhibitor	Rpn11 inh	PKA-R2B activ	PKA-R1A activ	caTPT1 confirm	RNase T1 counter	Rpn11 confirm	MMP-2 counter	Thrombin FP
NC(=O)c1cc(S(=O)(=O)Nc2ccccc2)cs1	4.5	-0.5	-2.8	i	-10.8	-15.8	·	·	·	·	·
O=C(CN1C(=O)c2cccc3cccc1c23)NC1CCCC1	-1.8	-2.0	-2.1	i	0.7	-4.0	·	·	·	·	·
O=[N+]([O-])c1ccccc1N/N=C/c1c[nH]c2ccccc12	-4.4	-2.1	1.8	i	2.2	2.6	·	·	·	·	·
COc1cccc(/C=C2\Oc3ccc(O)cc3C2=O)c1O	6.0	8.5	48.8*	+	-12.3	0.3	71.1*	78.8*	-6.0	-73.3	-13.5
CCOc1ccc(NC(=O)c2ccc(N)cc2)cc1	-3.1	5.2	-0.8	i	3.3	15.1	·	·	·	·	·
CCc1ccc(/C=C2/SC(N3CCOCC3)=NC2=O)cc1	1.8	-1.2	-0.8	i	-8.6	-5.2	·	·	·	·	·
COc1ccccc1S(=O)(=O)N1CCn2cccc2C1C (stereo unspecified)	-7.5	-2.1	·	i	-19.8	2.0	·	·	·	·	·
COc1ccc2o/c(=N/NC(=O)c3cccs3)c(C(N)=O)cc2c1	17.9	14.7	51.6*	+	-0.9	-3.2	67.6*	78.7*	70.2*	-28.4	43.1*
CCOC(=O)C1=C(C)N=c2s/c(=C\c3ccc(OCC(=O)O)c(OC)c3)c(=O)n2C1c1ccc(OC)cc1 (stereo unspecified)	6.6	1.2	25.4*	+	0.7	3.0	43.7*	53.4*	8.1	-51.1	10.6
COC(=O)C1=C(C)N=c2s/c(=C/c3ccoc3)c(=O)n2C1c1ccccc1 (stereo unspecified)	57.9*	45.3*	58.1*	+	0.4	-13.2	61.3*	72.7*	47.9*	-15.2	47.4*
COc1ccc(N/C=C/C(=O)c2sc(-c3ccccc3)nc2C)cc1	5.1	23.0	71.1*	+	-18.9	-2.6	51.6*	64.7*	17.2	-14.9	-17.4
CCOc1ccc2nc(NC3=NC(c4ccc(OC)cc4)CC(=O)N3)nc(C)c2c1 (stereo unspecified)	12.8	13.7	25.6*	+	3.5	6.4	17.9	24.7*	44.3*	i	-5.0
Clc1ccc(/C=N/NC2=Nc3cccc4cccc2c34)cc1	15.5	22.1	12.7	i	-9.3	-3.8	·	·	·	·	·
COc1ccccc1NCC(=O)NNC(C)C(=O)Nc1cccc(Cl)c1 (stereo unspecified)	0.3	0.1	-2.1	i	0.5	-9.0	·	·	·	·	·
COc1ccc(/C=C2\SC(=S)N(C(C(=O)O)c3ccccc3)C2=O)c(OC)c1 (stereo unspecified)	13.7	27.8	26.8*	+	-0.4	-6.8	39.8*	53.1*	17.6	-23.8	20.6
CCOc1ccc(OCCC(=O)OCC(=O)Nc2ccc(C)c(S(=O)(=O)N3CCCCC3)c2)cc1	-1.0	-2.9	-0.1	i	-20.6	-3.7	·	·	·	·	·
O=C(N/N=C/c1sc(N2CCOCC2)nc1-c1ccccc1)c1cccc(S(=O)(=O)N2CCCC2)c1	24.9	43.3*	35.4*	+	-9.5	-10.2	34.3*	43.0*	94.3*	12.5	69.2*
